KCNQ1 act – potentiates or activates the human KCNQ1 potassium channel; B-score at 10 µM; CHO-K1 KCNQ1, thallium flux FluxOR fluorescence; stronger effect = higher value; 310,000 compounds, 0.35% hits; P51787;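 active = fluorescence ratio B-score, a plate-corrected score, at least three library SD, with initial intensity B-score within 5 SD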
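assay system = KCNQ1-transfected CHO-K1 cells | medium = assay buffer with matched DMSO | probe or stimulus = depolarizing K+/Tl+ stimulus, K2SO4 and Tl2SO4 each 12.5 mM in 5x stock | dosing = single dose | incubation = dye 90 min, compound 20 min, room temperature | detection = kinetic FluxOR fluorescence, 10 s baseline plus 110 s post-stimulus | evaluation = ratio B score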
KCNQ1 inh – human KCNQ1 channel inhibition. B-score at 10 µM. P51787. AID 2642. 310,000 compounds, 1.3% hits. CHO-K1 KCNQ1, FluxOR thallium flux fluorescence; stronger effect = higher value;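 active = compounds whose thallium flux B-score, printed positive for inhibition, exceeds three library SD while starting fluorescence stays within three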;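 also: channel opened by potassium depolarization with thallium stimulus after 20 min compound exposure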
KCC2 mod – modulates chloride dependent transport by human KCC2; Q9H2X9; KCC2 cells, thallium flux FluoZin-2 fluorescence; B-score of Tl+ flux slope (higher = more flux/activation; lower = inhibition) at 10 µM; 190,000 compounds, 2.2% hits; AID 1456;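 active = thallium flux slope and its plate-corrected score both differing from the plate sample mean at a set confidence after two filtering rounds, in either direction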;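 also: slope of fluorescence scaled to starting intensity during 10 to 20 s after thallium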
hERG rescue – compounds protecting human hERG from proarrhythmic drug block. Q12809. CHO-hERG, FluxOR thallium flux, dofetilide IC70 present. activation (rescue from dofetilide block), less the hit threshold, % at 10 µM. 310,000 compounds, 0.51% hits. AID 1511;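 active = activation above the mean of controls blocked by dofetilide plus 5 SD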;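 also: thallium influx through hERG after potassium depolarization seen as dye fluorescence rise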
KCNK3 inh – human KCNK3 channel inhibition, primary screen; CHO-KCNK3 thallium flux, FluxOR fluorescence; stronger effect = lower value; B-score at 10 µM; 340,000 compounds, 0.84% hits; AID 602410;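 active = B-score under library mean minus 4 SD, starting fluorescence ratio at most library mean plus 5 SD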;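 also: more negative B-score means stronger inhibition of thallium flux through KCNK3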
Target sequence (O14649 whole entry, looked up): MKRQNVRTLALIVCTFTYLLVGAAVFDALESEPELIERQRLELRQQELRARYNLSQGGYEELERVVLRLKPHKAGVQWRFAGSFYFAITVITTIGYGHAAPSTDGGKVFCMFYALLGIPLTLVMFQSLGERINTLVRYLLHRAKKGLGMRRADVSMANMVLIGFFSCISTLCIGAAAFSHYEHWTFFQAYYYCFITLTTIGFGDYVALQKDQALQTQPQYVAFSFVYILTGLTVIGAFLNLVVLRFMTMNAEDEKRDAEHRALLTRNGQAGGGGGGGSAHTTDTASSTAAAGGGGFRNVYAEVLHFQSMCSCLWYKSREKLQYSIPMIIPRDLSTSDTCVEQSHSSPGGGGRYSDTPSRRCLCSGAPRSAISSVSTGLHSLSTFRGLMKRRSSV
KCNK9 inh – inhibitors of human KCNK9 two-pore domain potassium channel | B-score at 10 µM | Q9NPC2 | AID 488922 | HEK293 KCNK9, FluxOR thallium flux fluorescence; stronger effect = lower value | 310,000 compounds, 1.2% hits;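 active = ratio B-score over 3 SD below the library mean, with starting fluorescence within 5 SD of its mean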;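 also: negative B-score means less thallium flux so channel inhibition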
An asterisk follows results filed as active; i = inactive; . = not tested or not shown. Sampled rows, rich in hits. Any-hit rate of the full collection: about 4.1%.

SMILES | KCNQ1 act | KCNQ1 inh | KCC2 mod | hERG rescue | KCNK3 inh | KCNK9 inh
CCCC(=O)Nc1c2c(nc3ccccc13)N(c1ccccc1)CC2 | i | i | -1.4 | -3 | -9.3* | i
O=C(CSc1ncnc2scc(-c3ccc(Cl)cc3)c12)NCc1ccc2c(c1)OCO2 | i | i | -1.3 | -6 | -9.9* | i
COc1cc(C(=O)N/N=C/c2ccc(OC(=O)c3ccccc3Cl)c(OC)c2)ccc1O | i | 6* | . | -18 | i | i
COc1ccc(N2C(=O)CC(NNC(=O)c3cccnc3)C2=O)cc1 (centres undefined) | i | i | 1.4 | -5 | i | i
Cc1cccc(-c2nnc(-c3ccc4ccccc4c3)o2)c1 | . | . | . | . | -9.2* | .
S=c1[nH]nc(-c2ccccn2)n1/N=C/c1ccc(Br)s1 | i | i | 26* | -9 | i | i
O=C(Nc1ccccc1C(=O)Nc1ccccn1)c1cccc([N+](=O)[O-])c1 | i | i | . | 6.0* | i | i
Cc1ccc(S(=O)(=O)N2CCCN(C(=O)c3cc4ccccc4[nH]3)CC2)cc1 | i | i | . | -8 | i | i
CCCCCCNc1nc(NCc2ccco2)nc(OCC)n1 | i | i | -1.7 | -7 | i | -6.9*
Cc1ccc(OCC(=O)NNC(=S)NC(=O)c2cccs2)c(C)c1 | 34* | i | . | -16 | i | i
O=C(O)c1c2c(nc3ccccc13)CCCCC2 | i | i | 1.2 | -10 | i | i
Cc1nn(-c2ccccc2)c(Cl)c1C(=O)NNC(=O)c1ccccc1O | . | . | . | . | i | .
COCc1cc(=O)c2ccccc2o1 | . | . | . | . | i | .
CC(CCc1ccccn1)(CCc1ccccn1)C(=O)c1ccccc1 | . | . | . | . | i | .
O=C(Cn1c(CO)nc2ccccc21)NCCc1ccccc1 | i | i | -1.3 | 7.3* | i | i
COc1ccc(/C=N/NC(=O)c2cc(C34CC5CC(CC(C5)C3)C4)[nH]n2)cc1O | i | 6* | . | -12 | i | i
N#Cc1ccc(/C=C/C(=O)c2cccnc2)cc1 | i | 6* | -1.1 | -15 | i | i
CCOc1ccc(-n2nc(C(=O)NC3CCCCC3)c3ccccc3c2=O)cc1 | i | i | . | -10 | i | i
CC[C@@H](C)[C@H](NC(=O)OC(C)(C)C)c1nnc(S(=O)(=O)Cc2cc(C)ccc2C)o1 | i | i | -6.4* | -15 | i | i
N#Cc1nc(Cc2cccc3ccccc23)oc1NCCN1CCCCC1 | i | i | -4.3* | -10 | i | i
Cc1occc1C(=O)NNC(=S)NC(=O)COc1ccc(Cl)cc1Cl | 75* | i | . | 62* | i | i
O=C(Nc1cc(Sc2nc3ccccc3s2)cc([N+](=O)[O-])c1)c1cccc(F)c1F | i | 6* | -2.4 | -18 | i | i
COc1ccc(Br)cc1CN(C)C(=O)c1ccccc1OCc1c(C)noc1C | i | i | . | -14 | i | i
COc1ccc(OC)c(C(=O)c2coc3cc(Br)c(O)c(Br)c23)c1 | i | i | . | -7 | i | -7.6*
O=C(NCCc1cnccn1)C1CCC(=O)N(Cc2ccc(Cl)cc2)C1 (centres undefined) | i | i | . | -9 | i | i
CCCOc1cccc(-c2cc(C(=O)N/N=C/c3ccccn3)c3ccccc3n2)c1 | i | i | . | -23 | i | i
